# Experimental data published in PubChem BioAssay.
# Active and inactive are the calls of the source.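 The calls were made as follows, unless noted: active = viability at or under a set limit in both replicates, limit being median viability minus 3 SD (cut at about 48% in these data, passing the limit was not always enough); inconclusive = at or under the limit in just one replicate; inactive = at or above the limit in both replicates.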
# Experiments:
# [1] = reducers of endogenous Her2 protein level, primary screen, SKBR3 breast tumor cells, AlphaScreen, ATP viability (AID 461;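 active = Her2 level under about 52% in both replicate screens, with viability over 70% of control, limit read from the data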;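 as to Her2 level: lower value means less Her2 protein in the cells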;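 as to viability: percent of carrier control wells set as 100% viability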); conditions: 18-24 h, measured here: SKBR3 viability, ATP luminescence, at 10 µM
# [2] = target: Receptor tyrosine-protein kinase erbB-2 (Homo sapiens) (UniProt P04626); assay: as above; conditions: 18-24 h, at 10 µM, stronger effect = lower value
# Receptor tyrosine-protein kinase erbB-2 (Homo sapiens), sequence (P04626 whole entry, looked up): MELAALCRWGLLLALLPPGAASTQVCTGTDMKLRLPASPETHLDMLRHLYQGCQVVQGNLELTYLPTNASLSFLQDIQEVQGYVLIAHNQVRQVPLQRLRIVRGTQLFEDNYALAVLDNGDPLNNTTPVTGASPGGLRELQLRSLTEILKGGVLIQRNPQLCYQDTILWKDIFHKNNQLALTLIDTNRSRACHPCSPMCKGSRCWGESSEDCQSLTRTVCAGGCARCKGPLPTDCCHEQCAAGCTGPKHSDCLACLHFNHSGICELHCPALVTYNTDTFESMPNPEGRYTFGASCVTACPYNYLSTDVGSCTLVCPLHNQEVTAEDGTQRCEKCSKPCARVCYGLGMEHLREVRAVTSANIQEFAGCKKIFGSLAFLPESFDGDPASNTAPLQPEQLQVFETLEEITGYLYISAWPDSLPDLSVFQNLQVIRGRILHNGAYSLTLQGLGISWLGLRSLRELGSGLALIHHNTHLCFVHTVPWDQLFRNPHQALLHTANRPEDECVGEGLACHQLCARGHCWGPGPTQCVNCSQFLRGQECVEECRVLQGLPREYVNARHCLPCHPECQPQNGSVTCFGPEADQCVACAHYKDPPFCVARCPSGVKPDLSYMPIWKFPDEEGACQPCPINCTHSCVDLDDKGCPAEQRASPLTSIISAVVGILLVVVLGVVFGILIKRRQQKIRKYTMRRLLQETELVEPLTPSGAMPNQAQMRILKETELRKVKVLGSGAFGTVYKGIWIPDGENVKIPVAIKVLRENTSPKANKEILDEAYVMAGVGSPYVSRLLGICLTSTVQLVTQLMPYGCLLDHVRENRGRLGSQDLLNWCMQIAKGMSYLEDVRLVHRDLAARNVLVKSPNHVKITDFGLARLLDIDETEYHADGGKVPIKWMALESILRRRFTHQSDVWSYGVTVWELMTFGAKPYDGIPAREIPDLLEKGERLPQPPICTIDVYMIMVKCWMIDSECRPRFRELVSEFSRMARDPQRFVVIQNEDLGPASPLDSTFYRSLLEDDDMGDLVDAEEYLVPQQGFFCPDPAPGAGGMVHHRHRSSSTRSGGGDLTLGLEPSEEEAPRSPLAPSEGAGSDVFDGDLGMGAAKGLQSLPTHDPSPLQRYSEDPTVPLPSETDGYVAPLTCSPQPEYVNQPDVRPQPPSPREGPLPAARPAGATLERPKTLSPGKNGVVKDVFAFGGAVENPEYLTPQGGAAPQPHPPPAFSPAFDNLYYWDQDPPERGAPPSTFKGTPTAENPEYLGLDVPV
# [3] = SK-BR-3 cell growth inhibitors, pilot screen, 24 h, human (AID 572;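 active = viability at or below 10% of carrier control in both of two separate runs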;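 also: compound exposure lasted between 18 and 24 h rather than exactly 24 h; 100% = carrier-treated control wells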); conditions: SK-BR-3 viability, CellTiter-Glo luminescence, at 10 µM, stronger effect = lower value
# [4] = HUVEC growth inhibition – cell-based, human, primary screen (AID 575;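 active = viability at or below 30% in both replicate assays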;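 also: 100% = median of untreated cell wells with 0.1% DMSO on each plate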); conditions: HUVEC proliferation, CellTiter-Glo luminescence, 72 h; at 10 µM; stronger effect = lower value
# In short: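 Test system: primary human umbilical vein endothelial cells. Quantity: 1250 cells/well. Compound: single 10 µM dose, 0.1% DMSO, from 5x medium stock. Timing: 72 h treatment at 37 °C. Detection: ATP-based CellTiter-Glo luminescent read. Benchmarks: vehicle and MePR control wells. Format: 384-well plates coated with collagen.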
# [5] = growth inhibitors of H69AR lung tumor, primary screen, human, duplicate replicates (AID 580); conditions: H69AR lung tumor cells viability, ATP luminescence, 72 h; at 10 µM; stronger effect = lower value;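 also: 100% = mean luminescence of untreated wells and 0% = no signal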
# [6] = reversal of MRP1-mediated doxorubicin resistance, pilot screen, H69AR cells, doxorubicin co-treatment (AID 601;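 active = viability loss from added drug above about 55%, and viability with drug at most 40%, in both replicates, limit read from the data, passing the limit was not always enough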); conditions: CellTiter-Glo, 72 h, at 10 µM; for differential viability (reversal): stronger effect = higher value
# [7] = 384-well plate pilot, post-Golgi transport modulator project, inhibition of yeast transport mutant growth (AID 636; in the data active = inhibition above about 31%); conditions: absorbance 615 nm, about 18 h, stronger effect = higher value
# [8] = growth suppression of yeast trafficking mutant, preliminary HTS, modulators of trafficking downstream of Golgi apparatus project, 1536-format plate, OD 615 nm (AID 637; in the data active = inhibition above about 30%); conditions: yeast transport mutant growth, absorbance 615 nm, 18 h; stronger effect = higher value
# [9] = H69AR cells + 2 uM doxorubicin, measured here: viability with 2 uM doxorubicin, stronger effect = lower value
# [10] = H69AR cells, compound alone cytotoxicity
SMILES,viability [1] [%],Her2 level [2],viability [3],viability [4],viability [5],differential viability (reversal) ([6]; H69AR cells + 2 uM doxorubicin),"viability [6, 9] [%]","viability [6, 10] [%]",inhibition [7],inhibition [8]
O=C(NCC1CCCO1)C1CCN(c2ccc(S(=O)(=O)N3CCCC3)cc2)CC1 (stereo not given),115,112% (inactive),115% (inactive),99.2% (inactive),80% (inactive),-6.02% (inactive),86,80,-5.45% (inactive),-1.5% (inactive)
O=C(OCCN1C(=O)c2ccccc2C1=O)c1ccc(S(=O)(=O)N2CCCCCC2)cc1,114,76.5% (inactive),114% (inactive),78.5% (inactive),105% (inactive),17.6% (inactive),87.6,105,-6.22% (inactive),1.11% (inactive)
O=C1C2CCCN2C(c2ccc(Cl)cc2)N1c1nccs1 (stereo not given),99,77% (inactive),99% (inactive),86.5% (inactive),97.4% (inactive),7.26% (inactive),90.2,97.4,-2.24% (inactive),-1.94% (inactive)
Cc1c(NC(=O)C2(c3ccccc3)CCOCC2)c(=O)n(-c2ccccc2)n1C,92.5,92% (inactive),92.5% (inactive),113% (inactive),93.6% (inactive),-3.73% (inactive),97.3,93.6,-3.07% (inactive),-4.76% (inactive)
Cc1onc(-c2c(Cl)cccc2Cl)c1C(=O)N1CCc2ccccc21,97,91.5% (inactive),97% (inactive),68.1% (inactive),61.6% (inactive),-24.3% (inactive),85.9,61.6,-0.93% (inactive),2.74% (inactive)
COCCn1c(COc2ccc(Cl)cc2)nnc1SCC(N)=O,85.5,84.5% (inactive),85.5% (inactive),98.8% (inactive),109% (inactive),18.1% (inactive),90.8,109,-5.41% (inactive),2.54% (inactive)
Cc1cc(NC(=O)CSc2nnc(COc3cccc(C)c3C)n2Cc2ccco2)no1,102,94% (inactive),102% (inactive),97.5% (inactive),104% (inactive),19.5% (inactive),85,104,-4.59% (inactive),-0.79% (inactive)
COC(=O)CCN1CCC(C(N)=O)CC1,100,113% (inactive),100% (inactive),102% (inactive),100% (inactive),15% (inactive),85.1,100,-6.8% (inactive),2.46% (inactive)
C=CCC(NCc1ccco1)c1ccc(OC)cc1OC (stereo not given),96,98.5% (inactive),96% (inactive),99.1% (inactive),93% (inactive),7.67% (inactive),85.3,93,-4.08% (inactive),0.36% (inactive)
CCOC(=O)N1CCC(NC(=O)c2ccc3c(c2)N(C)CCS3)CC1,87,92.5% (inactive),87% (inactive),109% (inactive),92.2% (inactive),8.3% (inactive),83.9,92.2,-4.21% (inactive),4.92% (inactive)
O=C(Nc1ccc(N2CCOCC2)c(F)c1)c1ccncc1,97,99% (inactive),97% (inactive),114% (inactive),96.6% (inactive),12.5% (inactive),84.2,96.6,-4.27% (inactive),1.64% (inactive)
CCOC(=O)C(NC(=O)c1ccc(OC)cc1)(N1CCOCC1)C(F)(F)F (stereo not given),112,95.5% (inactive),112% (inactive),115% (inactive),100% (inactive),-2.41% (inactive),102,100,-4.81% (inactive),0.32% (inactive)
CCCCCOC(=O)CSc1nnc(-c2cc(OC)c(OC)c(OC)c2)o1,84.5,69.5% (inactive),84.5% (inactive),104% (inactive),104% (inactive),10.6% (inactive),93.2,104,-5% (inactive),-6.5% (inactive)
COC(=O)c1cn(C(=O)OC)c2ccccc12,96.5,102% (inactive),96.5% (inactive),85.1% (inactive),87.7% (inactive),-0.61% (inactive),88.3,87.7,-4.87% (inactive),4.1% (inactive)
COc1cc(C2CC(=O)NC3=C2C(=O)CC(C)(C)C3)ccc1O (stereo not given),89.5,93.5% (inactive),89.5% (inactive),82.7% (inactive),109% (inactive),19.9% (inactive),89.5,109,-3.82% (inactive),-4.17% (inactive)
O=S(=O)(NCc1cn2ccsc2n1)c1ccc2c(c1)OCCO2,117,102% (inactive),117% (inactive),96.4% (inactive),105% (inactive),9.79% (inactive),95.5,105,-7.07% (inactive),-2.26% (inactive)

SMILES,viability [1] [%],Her2 level [2],viability [3],viability [4],viability [5],differential viability (reversal) ([6]; H69AR cells + 2 uM doxorubicin),"viability [6, 9] [%]","viability [6, 10] [%]",inhibition [7],inhibition [8]
COc1ccc(Br)cc1CNC(=O)C1CCCN(S(C)(=O)=O)C1 (stereo not given),78,104% (inactive),78% (inactive),94.7% (inactive),88.4% (inactive),6.26% (inactive),82.2,88.4,0.9% (inactive),10.2% (inactive)
CCc1nn2c(=O)cc(CSc3nc4sc5c(c4c(=O)n3C)CCCC5)nc2s1,100,98% (inactive),100% (inactive),113% (inactive),90% (inactive),0.36% (inactive),89.6,90,-0.65% (inactive),10% (inactive)
CC1=Nn2c(nnc2-c2ccccn2)SC1,94,104% (inactive),94% (inactive),88.7% (inactive),99.5% (inactive),11.3% (inactive),88.2,99.5,-4.4% (inactive),-1.9% (inactive)
Cc1cc(C)c2c(N)c(C(=O)N3CCN(c4ncccn4)CC3)sc2n1,104,96.5% (inactive),104% (inactive),98.2% (inactive),101% (inactive),0.855% (inactive),101,101,-5.53% (inactive),0.49% (inactive)
C=CCOC(=O)C(C#N)c1nc2ccccc2nc1N1CCN(Cc2ccccc2)CC1 (stereo not given),94,79% (inactive),94% (inactive),77.7% (inactive),84.1% (inactive),-9.45% (inactive),93.6,84.1,-4.53% (inactive),2.3% (inactive)
O=C(Nc1ccccc1-c1ccccc1)NC1CCN(CC(=O)N2CCOCC2)CC1,98,103% (inactive),98% (inactive),91.7% (inactive),99.3% (inactive),7.87% (inactive),91.4,99.3,-2.34% (inactive),-3.11% (inactive)
Cc1cc(C(=O)NCCN2CCN(c3cccc(Cl)c3)CC2)n(-c2ccccc2)n1,98,91.5% (inactive),98% (inactive),42.3% (inactive),23.7% (active),-24.5% (inactive),48.2,23.7,-4.8% (inactive),-1.48% (inactive)
O=C1C2CC=C(Cl)CC2C(=O)N1c1ncn[nH]1 (stereo not given),86.5,96% (inactive),86.5% (inactive),106% (inactive),103% (inactive),2.85% (inactive),101,103,0.27% (inactive),-5.32% (inactive)
COC(=O)CCC(=O)Nc1cccc(Cl)c1,118,87% (inactive),118% (inactive),90.1% (inactive),85.4% (inactive),-5.69% (inactive),91.1,85.4,-0.65% (inactive),-2.54% (inactive)
CCOc1ccccc1NC(=O)C1CCCN(C(=O)NCc2ccccc2)C1 (stereo not given),102,89.5% (inactive),102% (inactive),96.8% (inactive),100% (inactive),3.45% (inactive),96.6,100,-2.13% (inactive),4.26% (inactive)
CCCOC(=O)C1[C@H]2C(=O)N(CCCOC)C[C@]23C=C[C@H]1O3 (stereo not given in full),92.5,85% (inactive),92.5% (inactive),98.5% (inactive),98.3% (inactive),-1.98% (inactive),100,98.3,-5.06% (inactive),-3.17% (inactive)
O=C(NCCCNC1CCCCC1)c1ccc(/C=N/O)nc1,84,96% (inactive),84% (inactive),92.4% (inactive),103% (inactive),4.55% (inactive),98.6,103,-0.91% (inactive),-5.71% (inactive)
CCOCCCNCC(=O)N1CCN(S(=O)(=O)c2ccc(C)cc2)CC1,90,99.5% (inactive),90% (inactive),96.2% (inactive),101% (inactive),12% (inactive),89.4,101,-6.18% (inactive),-1.45% (inactive)
Nn1c(SCc2csc(-c3ccccc3)n2)nnc1-c1cccs1,83,82.5% (inactive),83% (inactive),85.2% (inactive),97.3% (inactive),6.11% (inactive),91.2,97.3,-9.05% (inactive),5.25% (inactive)
O=C1CCc2cc(S(=O)(=O)N3CCC(C(=O)NCc4ccccn4)CC3)ccc2N1,81,89% (inactive),81% (inactive),98% (inactive),96.7% (inactive),1.42% (inactive),95.3,96.7,-0.4% (inactive),14.4% (inactive)
CCCCCc1c(O)nc(SCC(=O)NCC2CCCO2)[nH]c1=O (stereo not given),96,110% (inactive),96% (inactive),96.9% (inactive),105% (inactive),12.2% (inactive),93,105,0% (inactive),-3.81% (inactive)
